Only some compounds are listed: those with a hit (about 4.6% of all), similar ones and a draw of the others.
Calb biofilm kill – mixtures killing C. albicans biofilm; C. albicans biofilm persisters + clotrimazole, fluorescence viability; primary screen in compound mixtures of four per well; inhibition, % at 7.6 µM; 120,000 compounds, 0.02% hits; AID 1242;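 active means inhibition above 30.3% in the primary screen of four-compound pools, then above 30% when the compound was retested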;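 further: compounds exposed to preformed 24 h biofilms for 48 h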
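Test system: C. albicans biofilms. Buffer or medium: RPMI/MOPS medium, pH 7.0. Timing: 48 h compound exposure at 37 °C. Technique: Alamar Blue fluorescence. Evaluation: percent inhibition of biofilm viability.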
WT yeast gro inh – growth inhibition of WT yeast, mitochondrial fusion screen | inhibition, % at 10 µM | AID 1362 | mitochondrial fusion phenotypic screen, WT strain | 190,000 compounds, 2.1% hits; in the data active means inhibition above about 58%; tested in S. cerevisiae
Hck Nef HTS – inhibitors of human Hck kinase activated by Nef | P08631 | Recombinant Hck-YEEI plus Nef, Z-Lyte FRET kinase assay | inhibition, % at 20 µM | 220,000 compounds, 0.68% hits | AID 463187;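 active means Hck-Nef kinase inhibition above about 50%, limit read from the data; inactive means inhibition below that limit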
Arbovirus anti – arbovirus infection inhibition; arbovirus infection cell-based antiviral screen; inhibition, % at 10 µM; AID 1251; 200,000 compounds, 0.37% hits; in the data active means inhibition above about 30%
RAM network inh – blocks the yeast RAM network. AID 868. 190,000 compounds, 1.8% hits. inhibition, % at 50 µM. S. cerevisiae dse1pr::URA3 reporter, 5-FOA growth OD615, 2 d; analog-sensitive cbk1-as2 kinase mutant strain;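 active means inhibition above a set limit, 3 SD over mean compound inhibition, cut at about 8.4% in these data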;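 further: inhibition rescues growth on 5-FOA so higher OD means more RAM inhibition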
NCF1 inh – inhibitors of human p47phox binding. inhibition, % at 24.7 µM. P14598. p47phox/p22phox peptide binding, fluorescence polarization, 2 h. 220,000 compounds, 0.53% hits;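 active means inhibition above about 30%, limit read from the data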
Target sequence (P14598 whole entry, looked up): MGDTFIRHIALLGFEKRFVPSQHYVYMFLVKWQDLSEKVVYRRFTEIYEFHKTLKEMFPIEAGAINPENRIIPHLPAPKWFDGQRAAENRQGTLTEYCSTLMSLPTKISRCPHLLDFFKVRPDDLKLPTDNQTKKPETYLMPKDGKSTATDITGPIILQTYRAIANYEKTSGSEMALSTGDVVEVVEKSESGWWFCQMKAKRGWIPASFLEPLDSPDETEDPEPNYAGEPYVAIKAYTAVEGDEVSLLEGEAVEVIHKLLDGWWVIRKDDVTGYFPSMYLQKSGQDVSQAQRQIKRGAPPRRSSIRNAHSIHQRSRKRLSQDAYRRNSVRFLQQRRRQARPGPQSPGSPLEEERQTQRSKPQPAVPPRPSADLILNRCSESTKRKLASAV
Hck-Nef confirm – Hck-Nef kinase inhibition, confirmation; 1,300 compounds, 28% hits; shares compounds with Hck Nef HTS; calls only at 10 µM; Recombinant Hck-YEEI:Nef, Z-Lyte FRET kinase assay; AID 463188;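 active means average inhibition of at least 50%, with Z-scores no higher than 3 in both the phospho-tyrosine peptide and fluorescence counterscreens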
A number is an active result.

Screening Cc1cccc(CN2CCc3c(OCC(=O)N4CCCc5ccccc54)cccc3C2=O)c1 returned Calb biofilm kill inactive, WT yeast gro inh inactive, Hck Nef HTS inactive, Arbovirus anti inactive, RAM network inh inactive and NCF1 inh inactive.
`O=C(C[n+]1ccc(C(=O)NCc2ccccc2)cc1)c1ccc(OC(F)F)cc1` gave Calb biofilm kill inactive, WT yeast gro inh inactive, Hck Nef HTS inactive, Arbovirus anti inactive, RAM network inh inactive and NCF1 inh inactive.
O=C(O)c1ccc(N/N=C/c2ccc(-c3cccc(Cl)c3)o2)cc1 was read as Calb biofilm kill inactive, Hck Nef HTS 53.3, NCF1 inh inactive and Hck-Nef confirm inactive.
`O=C(NCC1CCCO1)C1CCC(=O)N1Cc1ccccc1Cl` (centres undefined) gave WT yeast gro inh 91, Hck Nef HTS inactive, Arbovirus anti inactive, RAM network inh inactive and NCF1 inh inactive.
For CCOC(=O)C(=CNc1ccc(Oc2cccnc2)nc1)C(=O)OCC the results were Calb biofilm kill inactive, Hck Nef HTS inactive and NCF1 inh 38.
`CC(C)(C)NC(=S)Nc1ccc(Br)cc1` gave WT yeast gro inh inactive, Hck Nef HTS inactive, Arbovirus anti inactive, RAM network inh inactive and NCF1 inh inactive.
COc1cccc(CNC(=O)CCNS(=O)(=O)c2cccs2)c1 was read as WT yeast gro inh inactive, Hck Nef HTS inactive, Arbovirus anti inactive, RAM network inh inactive and NCF1 inh inactive.
CSc1sc(-c2ccnc(SCCS(C)(=O)=O)n2)c(-c2ccccc2)c1C#N was read as Calb biofilm kill inactive, Hck Nef HTS 72, NCF1 inh inactive and Hck-Nef confirm inactive.
For Cc1cc(NC(=O)CCN2C(=O)C3C4CCC(C4)C3C2=O)c(C)cc1Br (centres undefined) the results were WT yeast gro inh inactive, Hck Nef HTS inactive, Arbovirus anti inactive, RAM network inh inactive and NCF1 inh inactive.
CC1=NNC(=O)/C1=C\c1cn(-c2ccccc2)nc1-c1ccc(F)cc1 was read as Calb biofilm kill inactive, WT yeast gro inh 90, Hck Nef HTS 86, Arbovirus anti inactive, RAM network inh inactive, NCF1 inh inactive and Hck-Nef confirm active.
For Cc1cccc(C)c1OCC(=O)N/N=C/c1ccc2c(c1)OCO2 the results were WT yeast gro inh inactive, Hck Nef HTS inactive, Arbovirus anti inactive, RAM network inh inactive and NCF1 inh inactive.
For O=c1[nH]c(Nc2ccc(F)cc2)cc2ccccc12 the results were WT yeast gro inh inactive, Hck Nef HTS inactive, Arbovirus anti inactive, RAM network inh inactive and NCF1 inh inactive.
`Cc1c(N=Nc2ccc(O)cc2)c(=O)n(-c2ccccc2)n1C` gave Calb biofilm kill inactive, WT yeast gro inh inactive, Hck Nef HTS inactive, Arbovirus anti inactive, RAM network inh inactive and NCF1 inh inactive.
O=c1cc(-c2ccc(O)c(-c3c(O)cc(O)c4c(=O)cc(-c5ccc(O)cc5)oc34)c2)oc2cc(O)cc(O)c12 was read as Calb biofilm kill inactive, WT yeast gro inh inactive, Hck Nef HTS 53, Arbovirus anti inactive, RAM network inh inactive, NCF1 inh inactive and Hck-Nef confirm active.
`Cc1cc(C)nc(Oc2ccc(Br)cc2Br)n1` gave Calb biofilm kill inactive, WT yeast gro inh inactive, Hck Nef HTS inactive, Arbovirus anti inactive, RAM network inh inactive and NCF1 inh inactive.
O=C(Nc1nnc(-c2ccc3c(c2)CCCC3)o1)c1ccccc1 was read as WT yeast gro inh 74.7, Hck Nef HTS inactive, Arbovirus anti inactive, RAM network inh inactive and NCF1 inh inactive.
`O=C1N=c2ccccc2=C1c1sc(Nc2ccc(O)cc2)nc1O` gave Calb biofilm kill inactive, WT yeast gro inh inactive, Hck Nef HTS 87, Arbovirus anti 36, RAM network inh inactive, NCF1 inh inactive and Hck-Nef confirm active.
For Cc1ccc(-c2nnc(-c3ccc(NC(=O)c4ccco4)cc3)o2)cc1 the results were WT yeast gro inh inactive, Hck Nef HTS 108.0, Arbovirus anti inactive, RAM network inh inactive, NCF1 inh inactive and Hck-Nef confirm inactive.
`Nc1ccc(Sc2ccccc2CC(=O)O)cc1` gave WT yeast gro inh inactive, Hck Nef HTS inactive, Arbovirus anti inactive, RAM network inh inactive and NCF1 inh inactive.
Screening Cc1cc(N)n(-c2ncnc3scc(-c4ccc(Cl)cc4)c23)n1 returned Calb biofilm kill inactive, WT yeast gro inh inactive, Hck Nef HTS inactive, Arbovirus anti inactive, RAM network inh inactive and NCF1 inh inactive.
For Cc1nc(SCC(=O)Nc2ccc3c(c2)OCCO3)c2oc3ccccc3c2n1 the results were WT yeast gro inh inactive, Hck Nef HTS 81, Arbovirus anti inactive, RAM network inh inactive, NCF1 inh inactive and Hck-Nef confirm inactive.
`O=C(N/N=C/c1coc2ccccc2c1=O)c1cc(O)cc(O)c1` gave Calb biofilm kill inactive, WT yeast gro inh inactive, Hck Nef HTS 62.7, Arbovirus anti inactive, RAM network inh inactive, NCF1 inh inactive and Hck-Nef confirm active.
CC(=O)OCC1=C(C(=O)O)N2C(=O)C(NC(=O)c3ccc(COc4c(C)cccc4Cl)o3)C2SC1 (centres undefined) was read as Calb biofilm kill inactive, WT yeast gro inh inactive, Hck Nef HTS 77, Arbovirus anti inactive, RAM network inh inactive, NCF1 inh inactive and Hck-Nef confirm inactive.
For COc1ccc(/C=N/NC(=O)c2ccn[nH]2)cc1COc1ccc(Cl)cc1Cl the results were WT yeast gro inh 73, Hck Nef HTS inactive, Arbovirus anti inactive, RAM network inh inactive and NCF1 inh inactive.
`C=CCn1c(SCC(=O)Nc2sccc2C#N)nc2sc(C)c(C)c2c1=O` gave WT yeast gro inh inactive, Hck Nef HTS 63, Arbovirus anti inactive, RAM network inh inactive, NCF1 inh inactive and Hck-Nef confirm active.
For O=C(Nc1nnc(SCc2c(Cl)cccc2Cl)s1)c1ccc2ncsc2c1 the results were Calb biofilm kill inactive, WT yeast gro inh inactive, Hck Nef HTS 110.5, Arbovirus anti inactive, RAM network inh inactive, NCF1 inh inactive and Hck-Nef confirm active.
`N#Cc1c(-c2ccccc2)[nH]c(=O)[nH]c1=O` gave Calb biofilm kill inactive, WT yeast gro inh inactive, Hck Nef HTS inactive, Arbovirus anti inactive, RAM network inh inactive and NCF1 inh inactive.
Screening CC/C(C)=N/Nc1nc(-c2cc3cccc(OC)c3oc2=O)cs1 returned Calb biofilm kill inactive, Hck Nef HTS 57, NCF1 inh inactive and Hck-Nef confirm inactive.
`CN(C)/C=C1\N=C(c2cccs2)OC1=O` gave WT yeast gro inh inactive, Hck Nef HTS inactive, Arbovirus anti inactive, RAM network inh inactive and NCF1 inh inactive.
`S=c1[nH]nc(-c2n[nH]c3c2CCC3)n1/N=C/C=C/c1ccco1` gave Calb biofilm kill inactive, Hck Nef HTS 75.3, NCF1 inh inactive and Hck-Nef confirm inactive.
Screening O=C(Nc1ccn(Cc2ccc(Cl)cc2)n1)c1ccccc1 returned Calb biofilm kill inactive, WT yeast gro inh inactive, Hck Nef HTS inactive, Arbovirus anti inactive, RAM network inh inactive and NCF1 inh inactive.

Source: PubChem (several laboratories)
